Broadly, the IC50 is the concentration needed to halve the response being measured. By inhibition is commonly meant how much of the control response was suppressed.

The source of these data is ChEMBL document CHEMBL3865794, “Novel securinine derivatives as topoisomerase I based antitumor agents” (Eur J Med Chem, 2016).

Active and inactive are the calls of the source. No cut-off for these calls is given here. Where only a bound is given, the exact number is not on record here.

The nature of assay [1]: Growth inhibition of human HepG2 cells after 72 hrs by MTT assay. The following applies: Homo sapiens, HepG2, 72 h. The assay is classed as functional, cell-based. Summed up:
(§1)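 Cells seeded at 5 × 10³ per well and incubated overnight in medium with 10% FBS. Medium then replaced with fresh medium containing compound at […] for 72 h. MTT (5 mg/mL stock, 20 µL per well) added for 4 h at 37 °C, formazan dissolved in DMSO, absorbance read at 570 nm. Each dose run in parallel triplicate. IC50 taken from mean absorbance versus concentration curves.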
(In general: Tetrazolium assays rely on reduction of a dye to a coloured formazan, in cell work by metabolically active cells.)

Assay [2] can be described thus: Growth inhibition of human SH-SY5Y cells after 72 hrs by MTT assay. The assay is classed as functional, cell-based. The note with it: Homo sapiens, SH-SY5Y, 72 h. The method, boiled down: as §1
In assay [3] the target is T1, DNA topoisomerase 1 (Homo sapiens) (UniProt P11387).
T1 sequence (whole entry): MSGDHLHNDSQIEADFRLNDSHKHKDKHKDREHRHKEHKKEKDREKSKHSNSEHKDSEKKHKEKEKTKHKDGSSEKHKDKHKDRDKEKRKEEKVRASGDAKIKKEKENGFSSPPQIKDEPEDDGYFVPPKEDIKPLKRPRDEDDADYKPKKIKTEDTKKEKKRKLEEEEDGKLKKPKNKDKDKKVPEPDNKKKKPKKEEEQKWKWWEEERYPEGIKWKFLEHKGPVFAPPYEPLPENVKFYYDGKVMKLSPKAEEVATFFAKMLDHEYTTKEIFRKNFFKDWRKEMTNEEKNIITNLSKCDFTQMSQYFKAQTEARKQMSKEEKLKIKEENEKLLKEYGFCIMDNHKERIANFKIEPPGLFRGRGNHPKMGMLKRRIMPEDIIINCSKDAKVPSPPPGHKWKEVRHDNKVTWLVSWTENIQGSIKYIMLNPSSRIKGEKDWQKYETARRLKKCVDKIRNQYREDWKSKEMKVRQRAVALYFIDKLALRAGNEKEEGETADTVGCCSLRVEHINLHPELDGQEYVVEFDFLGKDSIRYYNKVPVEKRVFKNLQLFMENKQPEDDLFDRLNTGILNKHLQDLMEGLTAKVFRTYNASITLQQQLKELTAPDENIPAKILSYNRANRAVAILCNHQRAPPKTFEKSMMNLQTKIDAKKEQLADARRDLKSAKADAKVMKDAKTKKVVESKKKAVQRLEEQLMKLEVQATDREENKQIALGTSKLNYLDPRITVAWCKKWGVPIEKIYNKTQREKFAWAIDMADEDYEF
Nature of the assay: Inhibition of DNA topoisomerase 1 (unknown origin) assessed as reduction in topoisomerase 1-DNA complex formation preincubated for 20 mins followed by supercoiled pBR322 plasmid DNA addition measured after 3 mins by electrophoretic mobility shift assay. Background: A gel shift assay detects complexes by their altered migration in electrophoresis.

Assay [4] is described as follows: Growth inhibition of human A549 cells after 72 hrs by MTT assay. The following applies: Homo sapiens, A549, 72 h. It counts as functional, cell-based. Summed up: as §1
Assay [5] can be described thus: Growth inhibition of human HeLa cells after 72 hrs by MTT assay. It counts as functional, cell-based. The following applies: Homo sapiens, HeLa, 72 h. Summed up:
as §1

Assay [6] is filed under the species Bos taurus. Nature of the assay: Inhibition of calf thymus DNA topoisomerase 1-mediated DNA cleavage assessed as drug-enzyme-DNA covalent ternary complex formation by measuring increase in linear band using negatively supercoiled pBR322 plasmid DNA as substrate at 25 to 50 uM after 30 mins by agarose gel electrophoresis. The method, boiled down:
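Calf thymus Topo I (30 units) and negatively supercoiled pBR322 in Topo I buffer (pH 7.5), 30 min at 37 °C. Test compounds at 25–200, camptothecin at […]. Trapped with 1% SDS, then proteinase K 0.8 mg/mL, 10 min at 50 °C. 1% agarose/TAE run 30 min at 60 V, ethidium bromide stain, second 30-min electrophoresis. Scored as supercoiled-to-nicked/linear conversion under UV.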

Assay [7] deals with T1, DNA topoisomerase 1 (Homo sapiens). Description: Inhibition of DNA topoisomerase 1 (unknown origin) assessed as reduction in relaxation of supercoiled pBR322 plasmid DNA at 100 uM incubated for 30 mins by agarose gel electrophoresis relative to control. Summed up:
(§2)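 Supercoiled pBR322 DNA incubated with Topo I in the presence or absence of compound for 30 min at 37 °C. Reaction stopped with dye solution of bromophenol blue, xylene cyanol and glycerol. Products run on 1% agarose in 1× TAE for 40 min, then EB-stained and UV-imaged. Inhibition rate derived from gel gray-scale analysis relative to control. Camptothecin served as positive control.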

Assay [8] can be described thus: Antiproliferative activity against human SW480 cells after 48 hrs by MTT assay. It counts as functional, cell-based. The following applies: SW480, 48 h.
Assay [9] is filed under the species Bos taurus. Description: Inhibition of calf thymus DNA topoisomerase 1 assessed as DNA-insertion by measuring reduction in conversion of negatively supercoiled pBR322 plasmid DNA to relaxed DNA at 25 uM preincubated followed by substrate addition measured after 30 mins by ethidium bromide staining based agarose gel electrophoresis. The method, boiled down:
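Calf thymus Topo I (20 units) and negatively supercoiled pBR322 DNA with test compound or ethidium bromide in Topo I buffer (50 mM Tris-HCl pH 7.5, 10 mM MgCl2, 50 mM KCl, 0.1 mM EDTA, 0.5 mM DTT, BSA), 30 min at 37 °C. 1% agarose gel in 1× TAE, 40 min. Ethidium bromide stain 30 min, UV imaging.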

A further assay relates to A549. Nature of the assay: Selectivity index, ratio of IC50 for human L02 cells to IC50 for human A549 cells. It counts as functional.
For assay [10], the target named is T1, DNA topoisomerase 1 (Homo sapiens). Description: Inhibition of DNA topoisomerase 1 (unknown origin) assessed as reduction in relaxation of supercoiled pBR322 plasmid DNA incubated for 30 mins by agarose gel electrophoresis. Summed up: as §2
A short description of assay [11]: Growth inhibition of human L02 cells after 72 hrs by MTT assay. It counts as cell-based. The following applies: L02, 72 h. The method, boiled down: as §1

On to `O=C1O[C@@]23C[C@@H](C=CC2=C1[C@H](O)c1ccc([N+](=O)[O-])cc1)N1CCCC[C@@H]13`, for which the IC50 turned out to be 4.19 µM in assay [1], 8.48 µM in assay [2], 2.23 µM in assay [4] and 8 µM in [5]. Further, the inhibition result in [3] is “Dose-dependent effect”.

`CC[C@@]1(O)C(=O)OCc2c1cc1n(c2=O)Cc2cc3ccccc3nc2-1` [CAMPTOTHECIN]: the half-maximal inhibitory concentration (IC50) was 29.8 µM in [1], more than 100 µM in [2], 0.12 µM in [4] and 59.1 µM in assay [5]. Also, the inhibition entry in the assay filed under Bos taurus [6] was “Active”.

In the case of `O=C1C=C2C=C[C@@H]3C[C@@]2(O1)[C@H]1CCCCN31` [SECURININE], the IC50 amounted to 36.9 µM in assay [1]; 78.9 µM in assay [2]; 23.6 µM in assay [4]; 25.9 µM in assay [8]; 50.2 µM in assay [5]. In addition, the inhibition in assay [7] was determined as 23.9%.

Consider `CC[n+]1c(-c2ccccc2)c2cc(N)ccc2c2ccc(N)cc21`, for which the inhibition entry in the assay listed under Bos taurus [9] was “Active”.

On to `O=C1O[C@@]23C[C@@H](C=CC2=C1C(O)c1ccc([N+](=O)[O-])cc1[N+](=O)[O-])N1CCCC[C@@H]13` (stereo partly specified), for which the IC50 in assay [1] was determined as 5.98 µM; in [2], 8.71 µM; in [4] it was 11.5 µM; in [5] it was 7.11 µM. In assay [7], the inhibition came to 43.1%.

In the case of `O=C1O[C@@]23C[C@@H](C=CC2=C1C(O)c1cccc(Br)c1)N1CCCC[C@@H]13` (stereo partly specified), the IC50 in assay [1] came out at 15.1 µM; in assay [2], 20.2 µM; in assay [4] it was 9.01 µM; in assay [5], 19.1 µM. Also, the inhibition in assay [7] is 34.7%.

In the case of `N#Cc1cccc(C(O)C2=C3C=C[C@@H]4C[C@@]3(OC2=O)[C@H]2CCCCN42)c1` (stereo partly specified), the IC50 is 17.9 µM in assay [1], 24.9 µM in assay [2], 7.08 µM in assay [4] and 15.6 µM in [5]. Besides, the inhibition in assay [7] is 34.7%.

Regarding `O=C1O[C@@]23C[C@@H](C=CC2=C1C(O)c1ccc([N+](=O)[O-])cc1)N1CCCC[C@@H]13` (stereo partly specified), the “Ratio IC50” value in the assay on A549 was 6.26 - 7.56. Also, the IC50 in assay [1] was determined as 4.13 µM; in [2], 8.5 µM; in [4], 2.21 µM; in assay [11] it was 16.7 µM; in assay [5], 8.26 µM. Further, the values for the inhibition entry in assay [10] and in assay [7] were “Dose-dependent effect” and 56.7%, respectively.

As to `O=C1O[C@@]23C[C@@H](C=CC2=C1C(O)c1ccc(C(F)(F)F)cc1)N1CCCC[C@@H]13` (stereo in doubt; 4a-6), in the assay on A549, the “Ratio IC50” value was 6.26 - 7.56. Moreover, the IC50 in assay [1] was 2.42 µM; in [2], 8.57 µM; in [4] it was 2.91 µM; in assay [11], 18.2 µM; in [5], 8.99 µM.

For `O=C1O[C@@]23C[C@@H](C=CC2=C1C(O)c1ccccc1)N1CCCC[C@@H]13` (stereo partly specified), the IC50 was 20.1 µM in assay [1], 25.4 µM in assay [2], 7.05 µM in assay [4] and 21.4 µM in [5]. The inhibition in [7] came out at 24%.

Turning to `O=C1O[C@@]23C[C@@H](C=CC2=C1C(O)c1cccc([N+](=O)[O-])c1)N1CCCC[C@@H]13` (stereo partly specified), the IC50 in assay [1] stood at 6.77 µM; in assay [2], 8.7 µM; in [4], 4.04 µM; in assay [5], 9.98 µM. Moreover, the inhibition in [7] came out at 36.2%.

On to `O=C1O[C@@]23C[C@@H](C=CC2=C1[C@@H](O)c1ccc([N+](=O)[O-])cc1)N1CCCC[C@@H]13`, for which the IC50 was 4.01 µM in assay [1], 8.52 µM in assay [2], 1.98 µM in [4] and 7.99 µM in assay [5]. In assay [3], the inhibition result was “Dose-dependent effect”.
